Measurements pooled from the literature.
Compare with care: the assays were run in different laboratories.
Target: Mitogen-activated protein kinase 1 (MAPK1, Homo sapiens, UniProt P28482)

CC1=C(C#N)C(c2ccc3c(c2)c(NC(=O)c2ccccc2C)nn3C)C(C#N)=C(C)N1 — remaining binding (cell-free assay, competition with immobilised ligand; 1 µM): 80%
CC(C)c1ccc(NC(=O)c2cccs2)c(-c2nc3ccccc3[nH]c2=O)c1 — activity vs control (enzyme activity, inhibitor; 1 µM): 110%
CC(C)(C)c1nc2c(s1)c1nc(N)ncc1c1ccc(NS(=O)(=O)c3c(F)cccc3F)c(F)c12 — remaining activity (enzyme activity, inhibitor, radiometric; 1 µM): 99%
O=C(NCCCC1CCCCC1)c1ccc(CNC(=O)c2cnn(-c3ccccc3)c2C(F)(F)F)cc1 — remaining binding (cell-free assay, competition with immobilised ligand; 0.1 µM): 93%
COc1cc(Nc2cnc(C#N)c(O[C@H](C)CN(C)C)n2)ncc1-c1cnn(C)c1 — remaining activity (enzyme activity, inhibitor, radiometric; 10 µM): 80%
CNCc1ccccc1-c1csc([C@@H](C)Nc2nc(C)nc3cc(OC)c(OC)cc23)c1 — remaining binding (cell-free assay, competition with immobilised ligand; 1 µM): 78%
CC(C)(C)C(=O)c1sc(NC2CCCCC2)nc1N — remaining activity (enzyme activity, inhibitor; 10 µM): 95%
COc1cc(Nc2c(C#N)cnc3cc(OCCCN4CCN(C)CC4)c(OC)cc23)c(Cl)cc1Cl — remaining signal (cell-free assay; 0.5 µM): 93.7%
CN(C)C1CCN(CC#Cc2nn(C3CCCC3)c3nc(NCc4ccccc4)ncc23)C1 (stereo not drawn) — inhibition (enzyme activity, inhibitor, FRET; 1 µM): 7%
Cc1cc(NC(=O)c2cccc3cc(-c4cccc5[nH]nc(N)c45)ccc23)ccc1F — activity vs control (enzyme activity, inhibitor; 0.1 µM): 100%
CCC(=O)N[C@H]1CC[C@@H](C(=O)N(C)c2ccc(-c3nc4ccccc4o3)cc2)C1 — remaining binding (cell-free assay, competition with immobilised ligand; 1 µM): 76%
Cc1ccc(C(=O)NCc2ccsc2)cc1C#Cc1cn(C(C)C)c2ncnc(N)c12 — activity vs control (enzyme activity, inhibitor; 1 µM): 98%
Nc1nc(Nc2ccccc2)sc1C(=O)c1c(F)cccc1F — remaining activity (enzyme activity, inhibitor; 10 µM): 68%
O=C(Nc1cnn(-c2csc(C(=O)NC3COC3)c2)c1)Nc1ccccc1Cl — remaining activity (enzyme activity, inhibitor; 5 µM): 110%
CCN(CC)CCNC(=O)c1c(C)[nH]c(/C=C2\C(=O)Nc3ccc(F)cc32)c1C — inhibition (enzyme activity, inhibitor; 10 µM): 1%
Cc1ccc(NC(=O)c2ccc(C)c(C(F)(F)F)c2)cc1C#Cc1nn(C2CCC(O)CC2)c2ncnc(N)c12 (stereo not drawn) — remaining signal (cell-free assay; 10 µM): 108%
Cc1c(NC(=O)c2cc(C(N)=O)nc3cc(F)ccc23)c(C(F)(F)F)nn1Cc1ccc(C#N)cc1 — remaining binding (cell-free assay, competition with immobilised ligand; 1 µM): 100%
CSc1nc(C)c(-c2ccnc(Nc3ccc(N4CCOCC4)cc3)c2)[nH]1 — inhibition (enzyme activity, inhibitor; 10 µM): 5.3%
CN([C@@H]1CCc2c(CC(=O)O)c3cc(S(C)(=O)=O)ccc3n2C1)S(=O)(=O)c1ccc(F)cc1 — remaining binding (cell-free assay, competition with immobilised ligand; 1 µM): 77%
FC(F)c1nc2ccccc2n1-c1nc(N2CCOCC2)nc(N2CCOCC2)n1 — remaining activity (enzyme activity, inhibitor; 10 µM): 105%
Cc1sc(C(=O)NC2COC2)cc1-n1cc(NC(=O)Nc2c(F)cccc2Cl)cn1 — remaining activity (enzyme activity, inhibitor; 10 µM): 90.8%
COc1cccc(-c2cc(=O)c3ccccc3o2)c1N — remaining signal (cell-free assay; 0.5 µM): 97.1%
Cc1ccc(Nc2nccc(N(C)c3ccc4c(C)n(C)nc4c3)n2)cc1S(N)(=O)=O — inhibition (enzyme activity, inhibitor; 10 µM): -2%
CC(=O)N1CCC(c2ccc(C(=O)NC3=NCCN3)cc2C(F)(F)F)CC1 — remaining binding (cell-free assay, competition with immobilised ligand; 1 µM): 100%
COc1cc(/C=C/C(=O)CC(=O)/C=C/c2ccc(O)c(OC)c2)ccc1O — activity vs control (enzyme activity, inhibitor; 1 µM): 75%
Cn1c(=O)n(-c2ccc(C(C)(C)C#N)cc2)c2c3cc(-c4cnc5ccccc5c4)ccc3ncc21 — remaining activity (enzyme activity, inhibitor; 10 µM): 114%
COc1cc2ncnc(Nc3ccc(F)c(Cl)c3)c2cc1OCCCN1CCOCC1 — remaining signal (cell-free assay; 0.5 µM): 103%
Cc1noc([C@H]2C[C@@H](c3ccc(C(F)(F)F)cc3)CN(C(=O)N3CCS(=O)(=O)C3)C2)n1 — remaining binding (cell-free assay, competition with immobilised ligand; 1 µM): 100%
Cc1ccc(C(=O)Nc2ccc(CN3CCN(C)CC3)c(C(F)(F)F)c2)cc1C#Cc1cnc2cccnn12 — remaining activity (enzyme activity, inhibitor; 23.5 nM): 100%
CNC(=O)c1cc(Oc2ccc(NC(=O)Nc3ccc(Cl)c(C(F)(F)F)c3)cc2)ccn1 — remaining signal (cell-free assay; 0.5 µM): 101%
COc1cc2ncnc(Nc3ccc(Oc4ccccc4)c(C)c3C)c2cc1OC — inhibition (enzyme activity, inhibitor; 1 µM): -2%
CC(C)(O)[C@H]1CC[C@H](Nc2ccc3ncc(-c4cccc(C(F)(F)F)c4)n3n2)CC1 — remaining activity (enzyme activity, inhibitor; 1 µM): 96%
Nc1[nH]nc2nnc(-c3c(-c4ccccc4)nn4ccccc34)cc12 — remaining signal (cell-free assay; 0.5 µM): 87.2%
